In ChEMBL document CHEMBL3593221, “Design, synthesis and preliminary biological evaluation of indoline-2,3-dione derivatives as novel HDAC inhibitors” (Bioorg Med Chem, 2015) one finds IC50, T/C and Activity data, which are given here for 1 compound.

Molecules are shown by their SMILES.

Series [1] is described as follows: Antiproliferative activity against human H7402 cells after 48 hrs by MTT assay. The format is functional, cell-based. The following applies: H7402, 48 h. In a few lines: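 Cells kept in RPMI1640 with 10% FBS at 37 °C, 5% CO2. Seeded 5000 per well and allowed at least 4 h to settle, then exposed to a range of compound concentrations for 48 h. 1% MTT solution added for 4 h, formazan dissolved in DMSO over 15 min, OD read at 570 nm. Values are the mean of three experiments.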

A short description of series [2]: Antitumor activity against human H7402 cells xenografted in mouse assessed as tumor increment ratio at 100 mg/kg/day, po for 16 days relative to control. The series is classed as functional. The essentials:
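Male athymic nude mice, 4-6 weeks old, inoculated subcutaneously in the right axilla with 6.88×10^7 H7402 cells. After 8 days, at about 140 mm³ mean tumor volume, mice were randomized to groups of seven. Daily gavage for 16 days; controls received an equal volume of PBS. Tumors were measured by caliper every three days, V=ab²/2. T/C% = treated RTV/control RTV, where RTV = Vt/V0. Two-tailed t test.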

For series [3], the system named is Mus musculus. The series can be described thus: Toxicity in human H7402 cells xenografted mouse assessed as change in body weight at 100 mg/kg/day, po for 16 days. The following applies: in vivo, 384 h. The format is organism-based. The essentials: (§1)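 H7402 subcutaneous xenograft in male athymic nude mice, seven per group, started once tumors reached about 140 mm³. Compound given daily by gavage for 16 days; controls received an equal volume of PBS. Body weight recorded every three days, and toxicity monitored during treatment.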

Series [4] concerns Mus musculus. The series can be described thus: Toxicity in human H7402 cells xenografted mouse assessed as change in toxic effect at 100 mg/kg/day, po for 16 days. The format is organism-based. The following applies: in vivo, 384 h. The essentials:
as §1

For `O=C(CCCCCCC(=O)Nc1ccccc1)NO` [VORINOSTAT], the 50% inhibitory concentration (IC50) in series [1] turned out to be 10.1 µM. Also, the T/C in series [2] was 75.53%. For the same compound, the Activity result in the series with Mus musculus [3] and with Mus musculus [4] was “Non-toxic” each time.
